Experimental data gathered from unrelated publications.
Mode: inhibitor
rep main protease: Replicase polyprotein 1ab, main protease (rep, Severe acute respiratory syndrome coronavirus 2, UniProt P0DTD1)
rep methyltransferase: Replicase polyprotein 1ab, methyltransferase (rep, Severe acute respiratory syndrome coronavirus 2, UniProt P0DTD1)
rep papain-like protease: Replicase polyprotein 1ab, papain-like protease (rep, Severe acute respiratory syndrome coronavirus 2, UniProt P0DTD1)

| SMILES | target | assay | setting | IC50 [µM] |
| --- | --- | --- | --- | --- |
| CCOc1nc2cccc(C(=O)O)c2n1Cc1ccc(-c2ccccc2-c2nnn[nH]2)cc1 | rep main protease | enzyme activity in cells | – | > 60 |
| O=C1c2ccccc2NC(c2cc(Br)ccc2O)N1N=Cc1cc(Br)ccc1O (stereo not drawn) | rep main protease | enzyme activity in cells | – | > 40 |
| [2H]C([2H])([2H])n1ncc2cc(/N=c3\[nH]c(=O)n(Cc4ncn(C)n4)c(=O)n3Cc3cc(F)c(F)cc3F)c(Cl)cc21 | rep main protease | enzyme activity, FRET | – | 3.53 |
| Cc1c[nH]c2ncc(C(=O)N[C@H]3[C@H](CNc4cc(=O)n5ccccc5n4)CCC34CCC4)cc12 | rep main protease | enzyme activity | – | 32.7 |
| CN1CCN(C(=O)c2ccc(-c3ccc4c(C=O)c(O)ccc4c3)s2)CC1 | rep main protease | enzyme activity | – | 1.3 |
| C=C(c1ccc(C(=O)O)cc1)c1cc2c(cc1C)C(C)(C)CCC2(C)C | rep main protease | enzyme activity in cells | – | 20 |
| NC(Cc1cc(O)c(O)cc1O)C(=O)O (racemic) | rep main protease | enzyme activity | – | > 20 |
| CN(C)[C@@H]1C(O)=C(C(N)=O)C(=O)[C@@]2(O)C(O)=C3C(=O)c4c(O)cccc4[C@@](C)(O)[C@H]3[C@H](O)[C@@H]12 | rep main protease | enzyme activity in cells | – | > 60 |
| CCOc1nc2cccc(C(=O)OC(C)OC(=O)OC3CCCCC3)c2n1Cc1ccc(-c2ccccc2-c2nn[nH]n2)cc1 (stereo not drawn) | rep methyltransferase | enzyme activity | – | 30 |
| Cc1ccc(-c2nc(N3CCN(C)CC3)s[n+]2-c2ccccc2)cc1 | rep main protease | enzyme activity | – | 0.534 |
| CCCCCCCCOc1ccccc1C(=O)Nc1ccc(C(=O)OCC[N+](C)(CC)CC)cc1 | rep methyltransferase | enzyme activity | – | 39.3 |
| CC(C)c1cccc(NC(=O)C2CC(=O)Nc3ccccc32)c1 (stereo not drawn) | rep main protease | enzyme activity | – | 3.72 |
| COC(=O)N[C@H](C(=O)N[C@@H](Cc1ccccc1)[C@@H](O)CN(Cc1ccc(-c2ccccn2)cc1)NC(=O)[C@@H](NC(=O)OC)C(C)(C)C)C(C)(C)C | rep main protease | enzyme activity in cells | – | > 60 |
| CC(=O)N[C@@H](CS)C(=O)O | rep main protease | enzyme activity | – | > 450 |
| Cc1cccc2c3c(ccc12)C1=C(C(=O)C3=O)[C@@H](C)CO1 | rep papain-like protease | enzyme activity, FRET | pH 7.5 | 33 |
| Cc1cccc(C)c1OCC(=O)N[C@@H](Cc1ccccc1)[C@@H](O)C[C@H](Cc1ccccc1)NC(=O)[C@H](C(C)C)N1CCCNC1=O | rep main protease | enzyme activity in cells | – | > 20 |
| CC(C)C[C@H](NC(=O)OCc1ccccc1)C(=O)N(C)N(C#N)CCC(N)=O | rep main protease | enzyme activity | – | 1.45 |
| CC(C)=CCOc1ccc(/C=C/C(=O)c2ccc(OCC=C(C)C)cc2OCC(=O)O)cc1 | rep methyltransferase | enzyme activity | – | 37.6 |
| CC(C)c1nc(CN(C)C(=O)N[C@@H](CCN2CCOCC2)C(=O)N[C@H](CC[C@H](Cc2ccccc2)NC(=O)OCc2cncs2)Cc2ccccc2)cs1 | rep main protease | enzyme activity in cells | – | > 20 |
| O=c1c2ccccc2[se]n1-c1cccc2cccnc12 | rep main protease | enzyme activity, FRET | – | 2.6 |
| CC(C)c1nnc(NC(=O)c2cccc(N3C(=O)c4ccccc4C3=O)c2)s1 | rep methyltransferase | enzyme activity | – | 35.6 |
| CN(CCCN1c2ccccc2CCc2ccccc21)CC(=O)c1ccc(Cl)cc1 | rep main protease | enzyme activity | – | 11.4 |
| COC(=O)C1=C(C)NC(C)=C(C(=O)OCCN2CCN(C(c3ccccc3)c3ccccc3)CC2)C1c1cccc([N+](=O)[O-])c1 (stereo not drawn) | rep main protease | enzyme activity in cells | – | > 10 |

| SMILES | target | assay | setting | IC50 [µM] |
| --- | --- | --- | --- | --- |
| O=C(Oc1cncc(Cl)c1)c1cc2c(Cl)cc(Cl)cc2[nH]1 | rep main protease | enzyme activity | – | 0.0233 |
| O=c1oc2c(cc1O)oc(=O)c1cc(O)c(O)c(O)c12 | rep methyltransferase | enzyme activity | – | 24.1 |
| O=C1c2ccccc2NC(c2cc([N+](=O)[O-])ccc2O)N1N=Cc1cc([N+](=O)[O-])ccc1O (stereo not drawn) | rep main protease | enzyme activity in cells | – | > 40 |
| CCCCCC/C=C\CCCCCCCCCc1cc(O)cc(O)c1 | rep main protease | enzyme activity | with preincubation | > 100 |
| Cc1coc2c1C(=O)C(=O)c1c-2ccc2c1CCCC2(C)C | rep papain-like protease | enzyme activity, FRET | pH 7.5 | 15.3 |
| c1ccc(-c2nc(N3CCOCC3)[s+]n2-c2ccccc2)cc1 | rep main protease | enzyme activity | – | 0.328 |
| Cc1ccc(C(=O)Nc2ccc(S(=O)(=O)O)c3cc(S(=O)(=O)O)cc(S(=O)(=O)O)c23)cc1NC(=O)c1cccc(NC(=O)Nc2cccc(C(=O)Nc3cc(C(=O)Nc4ccc(S(=O)(=O)O)c5cc(S(=O)(=O)O)cc(S(=O)(=O)O)c45)ccc3C)c2)c1 | rep methyltransferase | enzyme activity | – | 105 |
| Oc1cc(O)c2c(c1)O[C@H](c1ccc(O)c(O)c1)[C@H](O)C2 | rep main protease | enzyme activity | – | 0.05 |
| CC1(C)CC(=O)c2c(oc3c(Cl)cc(NS(=O)(=O)c4ccc5ccccc5c4)cc23)C1 | rep methyltransferase | enzyme activity | – | 87 |
| COc1cc(Br)cc(C=NN2C(=O)c3ccccc3NC2c2cc(Br)cc(OC)c2O)c1O (stereo not drawn) | rep main protease | enzyme activity in cells | – | > 40 |
| Cc1cccc(C)c1OCC(=O)N[C@@H](Cc1ccccc1)[C@@H](O)C[C@H](Cc1ccccc1)NC(=O)[C@H](C(C)C)N1CCCNC1=O | rep main protease | enzyme activity | – | 206 |
| COc1cc(C[C@@H](C)[C@@H](C)Cc2cc(O)c(OC)c(OC)c2)cc(O)c1OC | rep papain-like protease | enzyme activity, FRET | – | 5.23 |
| CC(=O)O/N=C1/C(=O)N(Cc2cc(Cl)ccc2Cl)c2ccc(Cl)cc21 | rep main protease | enzyme activity | – | 17.9 |
| COc1cc(C[C@@H](C)[C@@H](C)Cc2ccc(O)c(OC)c2)ccc1O | rep main protease | enzyme activity, FRET | – | 4.12 |
| O=c1[nH]nc(Sc2ncc([N+](=O)[O-])s2)n1-c1ccc2c(c1)OCCO2 | rep main protease | enzyme activity | – | 0.3 |
| COc1ccc2nc(NC(=O)CSc3nc4ccccc4c4nnnn34)sc2c1 | rep methyltransferase | enzyme activity | – | 44.8 |
| O=C(Cn1nnc2ccccc21)Nc1ccccc1N1CCc2sccc2C1 | rep main protease | enzyme activity | – | > 100 |
| O=C1C(Cl)=C(Cl)C(=O)C(Cl)=C1Cl | rep main protease | enzyme activity | – | 0.18 |
| CC(C)C[C@H](NC(=O)[C@@H](NC(=O)OCc1ccccc1)C(C)(C)C)C(=O)N(C)N(C#N)CCC(N)=O | rep main protease | enzyme activity | – | 0.775 |
| Cc1c(O)cccc1C(=O)N[C@@H](CSc1ccccc1)[C@H](O)CN1C[C@H]2CCCC[C@H]2C[C@H]1C(=O)NC(C)(C)C | rep main protease | enzyme activity | – | > 240 |
| C[S+]([O-])CCCCN=C=S (stereo not drawn) | rep main protease | enzyme activity | – | 5.5 |
| Nc1ccc(C(=O)N2CC3(CCC3)C[C@H]2CNC(=O)c2cncc3ccccc23)cc1O | rep main protease | enzyme activity | – | 29.6 |
